High-throughput results: PubChem BioAssay, The Scripps Research Institute Molecular Screening Center
Hits are enriched below; roughly 1.8% of the tested compounds scored in any of these assays.
M5 ag: CHRM5 agonism in calcium assay. activation, % at 3 µM. P08912. actives 0.19% (n = 360,000). CHO-K1 hM5 cells, Fluo-8 calcium fluorescence; 0% DMSO wells, 100% maximal acetylcholine response;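 active = activation above the run's mean over test compounds plus 3 SD, cut at about 23% in these data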;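 note: signal is peak over basal fluorescence ratio across the kinetic read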
Target sequence (P08912 whole entry, looked up): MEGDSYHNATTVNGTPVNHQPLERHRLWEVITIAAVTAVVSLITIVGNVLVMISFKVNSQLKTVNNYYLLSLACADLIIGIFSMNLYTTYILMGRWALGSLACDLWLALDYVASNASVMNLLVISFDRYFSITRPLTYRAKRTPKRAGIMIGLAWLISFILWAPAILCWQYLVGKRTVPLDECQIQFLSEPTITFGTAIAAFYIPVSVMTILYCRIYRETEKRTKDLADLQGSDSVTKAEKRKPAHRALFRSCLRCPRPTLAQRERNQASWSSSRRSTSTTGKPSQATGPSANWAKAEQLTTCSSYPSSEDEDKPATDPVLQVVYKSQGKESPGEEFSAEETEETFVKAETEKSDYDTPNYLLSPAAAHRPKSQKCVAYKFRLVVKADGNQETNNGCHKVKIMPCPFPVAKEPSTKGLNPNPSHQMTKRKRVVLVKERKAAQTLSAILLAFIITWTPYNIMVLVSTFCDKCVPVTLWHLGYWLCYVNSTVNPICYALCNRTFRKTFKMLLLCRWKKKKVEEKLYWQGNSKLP
CHRM4 PAM: CHRM4 positive allosteric modulation | AID 624126 | CHO-K1 hM4/Gqi5, Fluo-8 calcium fluorescence, ACh EC20; 0% = ACh EC20, 100% = maximal ACh | activation, % at 3 µM | P08173 | actives 0.4% (n = 360,000);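 active = activation above its plate's cutoff, the mean activation of sample wells plus 3 SD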
CHRM5 PAM: CHRM5 positive allosteric modulation; actives 0.3% (n = 360,000); CHO-K1 hM5, Fluo-8 calcium, ACh EC20 PAM; 0% = ACh EC20, 100% = ACh EC100; P08912; AID 624038; activation, % at 3 µM;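 active = activation above the run cutoff, the mean activation of all test compounds plus 3 SD, cut at about 18% in these data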
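system = human M5 receptor in CHO-K1 cells | compound = one concentration, 3 µM final (nominal) | schedule = Post-acetylcholine fluorescence recording 140 s | signal = Fluo-8 calcium dye fluorescence, kinetic read | benchmarks = low control EC20 acetylcholine (0%), high control EC100 acetylcholine (100%) | repeats = singlicate, one well per test compound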
M4 ag: agonists of human muscarinic M4 receptor (CHRM4); activation, % at 3 µM; CHO-K1 hM4/Gqi5, Fluo-8 calcium fluorescence; vehicle 0%, full acetylcholine response 100%; actives 0.14% (n = 360,000); P08173;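 active = activation above the run mean over all test wells plus 3 SD, cut at about 32% in these data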;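 note: peak over basal fluorescence ratio per well then scaled between controls; 0% = DMSO wells and 100% = acetylcholine at EC100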
CHRM4 antagonist: CHRM4 antagonism in calcium assay; P08173; CHO-hM4 cells, ACh EC80, Fluo-8 calcium fluorescence; inhibition, % at 3 µM; actives 0.73% (n = 360,000);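 active = inhibition above its plate's cutoff, the mean inhibition of sample wells plus 3 SD, cut at about 27% in these data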;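 note: 0% = acetylcholine EC80 with DMSO and 100% = DMSO without agonist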
CHRM5 antagonist: blocks acetylcholine activation of human M5 receptor | P08912 | CHO-hM5 cells, Fluo-8 calcium fluorescence, ACh EC80 | inhibition, % at 3 µM | actives 0.59% (n = 360,000);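 active = inhibition above a per-plate cutoff, the mean of that plate's test compounds plus 3 SD, cut at about 27% in these data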;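 note: 0% = acetylcholine EC80 with DMSO and 100% = DMSO without agonist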
An asterisk follows results filed as active.

SMILES	M5 ag	CHRM4 PAM	CHRM5 PAM	M4 ag	CHRM4 antagonist	CHRM5 antagonist
Cc1cccc(NC(=O)COc2cccc3c2CCNC3=O)c1	2	-1	-5	5	-2	5
COC(=O)C1=C(N)OC2=C(C(=O)CC(C)(C)C2)C1c1cccs1 (configuration not stated)	-3	20*	4	1	-7	-1
CCCCNC(=O)C[C@@H]1C[C@@]2(C(=O)OCC)CCCC=C2N(CCC2=CCCCC2)C1=O	-5	1	-8	7	0	4
O=C(OC1CC2CC1[C@H]1CCCCN1C2=O)N1CCN(C(=O)c2ccccc2)CC1 (some centres not stated)	2	3	-2	3	-5	-4
COC(=O)[C@]12CCCCC=C1N(CCc1ccc(OC)c(OC)c1)C(=O)[C@H](CC(=O)NCCCCc1ccccc1)C2	3	-9	-17	20	4	22
CCOC(=O)c1c(NC(=O)C(C)N2CCN(C(=O)c3ccco3)CC2)sc2c1CCCC2 (configuration not stated)	27*	-32	6	41*	49*	-9
CCCCNC(=O)C1C(c2ccccc2)=Nc2ccccc2N1C(=O)c1ccc(C)cc1 (configuration not stated)	-5	10	5	-2	-1	-8
Cc1noc(-c2ccccc2)c1NC(=O)Nc1ccc2nc([C@H]3C[C@H](O)[C@@H](CO)O3)[nH]c2c1	-1	3	-3	0	-7	2
CCOC(=O)c1cc(-c2ccc3c(c2)OCCO3)n[nH]1	6	27*	14	-1	-17	-13
CCS(=O)(=O)c1ncc(Cl)c(C(=O)Nc2ccc(S(=O)(=O)N(C)c3ccccc3)cc2)n1	-8	-14	-11	14	59*	18
Cc1nc2cc3c(=O)n(C)cnc3cc2n1Cc1ccccc1	1	5	4	0	-7	10
Fc1ccc(-n2nnnc2-c2cnc(-c3cccs3)nc2C(F)(F)F)cc1	2	-20	-23	14	48*	47*
O=C(OCCN1CCCC1)C1(c2ccccc2)CCCC1	-8	-23	-23	2	94*	99*
O=C(NCCCCc1ccccc1)c1ccc(Br)o1	0	9	-4	1	-9	10
CC(=O)Nc1cc(-c2ccccc2N(C)C)cn2c(-c3cccc(C(F)(F)F)c3)cnc12	1	13	-2	0	-9	-5
CC(C)NC(=O)N1Cc2cc(C(=O)NC3CCCC3)nc(-c3cccc(-c4cccnc4)c3)c2[C@@H]1CCO	4	2	-5	5	-3	-3
CCCCCCCCN1CC(Cc2cc3ccccc3c3ccccc23)N(c2ccccc2)c2ccccc2C1=O (configuration not stated)	-2	11	10	2	-19	-10
Cn1ccnc1C1CCCCN1Cc1nc(Cc2ccccc2F)no1 (configuration not stated)	-14	-27	-34	11	83*	22
Cc1cccc(C)c1NC(=O)C1c2ccccc2OCC(=O)N1Cc1ccccc1 (configuration not stated)	-1	1	-5	-1	-14	2
COCCCNC(=O)/C=C/[C@H]1O[C@@H](n2cnc3c(NC(=O)c4ccccc4)ncnc32)[C@H](O)[C@@H]1O	1	23*	0	1	-9	-3
CN(c1ccccc1)S(=O)(=O)c1ccc(NC(=O)c2nc(S(C)(=O)=O)ncc2Cl)cc1	2	-14	-12	21	78*	31*
O=C1Cc2ccccc2C(=O)N1	5	4	-12	2	5	2
CCOc1ccc(NS(=O)(=O)c2ccc(C(=O)N3CCCC(C)C3)cc2)cc1 (configuration not stated)	36*	-7	-22	36*	0	14
O=C(/C=C/c1ccco1)N(Cc1cccc(Cl)c1)C1CCS(=O)(=O)C1 (configuration not stated)	-5	-20	-20	18	-8	27*
CCCCCCn1cc(C(=O)OCC)c(=O)c2cc(F)c(F)cc21	0	38*	16	-1	15	-2
SMILES	M5 ag	CHRM4 PAM	CHRM5 PAM	M4 ag	CHRM4 antagonist	CHRM5 antagonist
CCN(C(=O)c1ccc(C(C)(C)C)cc1)c1nnc(Cn2nnc3ccccc32)s1	1	-10	-24	8	29*	33*
COc1ccc(C(=O)Nc2cccnc2)cc1S(=O)(=O)N1CCOCC1	0	4	20*	1	-4	11
CCc1nc2c(OCCC3CCCCC3)cccn2c1N(C)C(=O)c1cccs1	-3	-8	-7	-2	10	-1
COC(=O)C1=CN(c2ccc(OC)cc2OC)C(N)=C(C#N)C1c1cccc([N+](=O)[O-])c1 (configuration not stated)	-1	-3	-5	5	4	6
CCOC(=O)CSc1nnc(NC(=O)CCc2ccccc2)s1	-4	21*	7	1	7	-1
COc1ccc(C(=O)/C=C/c2ccc3c(c2)OCCO3)cc1	-5	-12	-3	2	16	2
N#CCC(=O)Nc1ccc(C(=O)NNC(=S)NC2CC2)cc1	-3	25*	10	2	-8	-18
COc1ccc(C(C#N)=C2C=CC(=NO)C=C2)cc1	0	-11	-2	1	5	-2
COc1ccc(C(=O)OCC[N+]2(C)CCOCC2)cc1	-9	10	6	1	-16	8
CCCS(=O)(=O)N1CCN(C(=O)c2ccco2)CC1	-6	20*	19*	1	-3	-5
COc1ccc(CCNC2=CC(=O)CCC2)cc1OC	-3	16	9	0	-16	-2
COc1ccc(C2CC(c3ccc(Cl)cc3)=NN2C(C)=O)cc1 (configuration not stated)	6	12	43*	12	17	31*
O=C(COC(=O)C1CCC(=O)N1)Nc1ccccc1Br (configuration not stated)	0	-3	21*	0	-14	2
COc1ccc(C(=O)C=Cc2ccc3c(c2)OCO3)cc1OC	0	-7	0	4	9	1
CN(C)S(=O)(=O)c1ccc2c(c1)c(=O)c(C(=O)N1CCN(c3ccccn3)CC1)cn2C	1	6	-6	0	-8	4
CCOC(=O)c1cn(Cc2ccccc2)c(C(=O)OC(C)(C)C)c1O	12	-15	-21	81*	15	15
COCCCN1C(=O)C(CC(=O)NC(c2ccccc2)c2ccccc2)CC(C(=O)N2CCCCCC2)=C1C (configuration not stated)	1	0	-5	1	3	7
O=S(=O)(NC1CCCC1)c1ccc(S(=O)(=O)NC2CCCC2)cc1	28*	0	-8	9	11	2
